Test results: ChEMBL document CHEMBL1138301, “N-(2-Amino-phenyl)-4-(heteroarylmethyl)-benzamides as new histone deacetylase inhibitors” (Bioorg Med Chem Lett, 2007)
Active and inactive are the calls of the source. The rule behind the calls is not given here.

Key:
[1] = tested on: HCT-116; assay: Antiproliferative activity against human HCT116 cells by MTT assay; format: functional, cell-based
Outline: (§1)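 MTT read-out of cell proliferation/cytotoxicity in human colon cancer HCT116 cells and in normal human mammary epithelial cells (HMEC); IC50 derived.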

[2] = target: Histone deacetylase 1 (Homo sapiens, UniProt Q13547); assay: Inhibition of human recombinant HDAC1 expressed in insect Sf9 cells
Histone deacetylase 1, sequence (Q13547 whole entry): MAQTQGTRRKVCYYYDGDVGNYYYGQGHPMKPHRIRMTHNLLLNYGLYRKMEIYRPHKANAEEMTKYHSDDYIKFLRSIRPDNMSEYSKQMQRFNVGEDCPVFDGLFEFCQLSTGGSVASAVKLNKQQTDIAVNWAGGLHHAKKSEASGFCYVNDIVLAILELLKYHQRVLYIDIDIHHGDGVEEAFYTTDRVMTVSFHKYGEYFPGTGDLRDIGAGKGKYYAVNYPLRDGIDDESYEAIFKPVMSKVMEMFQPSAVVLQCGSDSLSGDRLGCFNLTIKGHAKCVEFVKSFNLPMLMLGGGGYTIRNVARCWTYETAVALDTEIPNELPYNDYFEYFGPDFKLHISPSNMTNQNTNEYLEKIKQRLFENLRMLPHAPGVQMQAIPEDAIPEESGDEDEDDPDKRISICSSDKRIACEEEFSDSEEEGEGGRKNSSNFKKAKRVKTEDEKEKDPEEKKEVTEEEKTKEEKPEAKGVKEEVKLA
Outline: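 FLAG-tagged recombinant HDAC1 expressed in Sf9 cells, purified by anti-FLAG affinity resin and size-exclusion chromatography. Substrate BocLys(acetyl)AMC. Deacetylated product detected fluorometrically after trypsin release of AMC (excitation 360 nm). IC50 determined.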

[3] = tested on: HCT-116; assay: Cell cycle arrest in HCT116 cells by accumulation at G2/M phase; format: functional, cell-based; conditions: Homo sapiens
[4] = tested on: HMEC; assay: Antiproliferative activity against human HMEC cells by MTT assay; format: cell-based; outline: as §1
[5] = tested on: T-24; assay: Induction of histone H4 acetylation in human T24 cells after 16 hrs by immunoblot relative to MS-275; format: functional, cell-based; conditions: T-24, 16 h
Outline: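 T24 cells exposed to 0, 1, 5 and 25 µM for 16 h, then harvested. Histones acid-extracted, run on SDS–PAGE and immunoblotted with antibodies to H4 and to acetylated H4. Relative effective concentration expressed against MS-275 at 1 µM.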

[6] = tested on: HCT-116; assay: Apoptosis in human HCT116 cells; format: functional, cell-based
[7] = tested on: T-24; assay: Induction of p21WAF1/Cip1 expression in human T24 cells […] after 16 hrs by Western blot analysis relative to MS-275; format: functional, cell-based; conditions: T-24, 16 h
Outline: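 T24 cells exposed to 0, 1, 5 and 25 µM or DMSO alone for 16 h. Whole-cell lysates analysed by Western blot with p21WAF1/Cip1 antibody. Relative effective concentration expressed against MS-275 at 1 µM.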

[8] = Half life in Sprague-Dawley rat at 2.5 mg/kg, iv; format: ADME, organism-based; design: dose 2.5 mg/kg, route intravenous; conditions: in vivo
Outline: (§2)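 Pharmacokinetics with single dosing at 2.5 mg/kg iv or 5.0 mg/kg po. Vehicles were acidified saline or acidified saline/PEG400. Half-life and oral availability were determined.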

[9] = Oral bioavailability in Sprague-Dawley rat at 5.0 mg/kg, po; format: ADME, organism-based; conditions: in vivo; outline: as §2
[10] = tested on: A549; assay: Antitumor activity against A549 xenografted nude mouse assessed as tumor growth inhibition at 80 mg/kg, po after 14 days; format: functional, Homo sapiens; conditions: A549, 336 h
Outline: (§3)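 Human tumour xenografts (A549 non-small cell lung, DU145 prostate, HCT116 colon) grown in nude mice, 6 animals per group. Dosing once daily for 14 days, intraperitoneal or oral. Read-out is % tumour growth inhibition versus vehicle-treated control animals.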

[11] = tested on: DU-145; assay: Antitumor activity against DU145 xenografted nude mouse assessed as tumor growth inhibition at 80 mg/kg, po after 14 days; format: functional, Homo sapiens; conditions: DU-145, 336 h; outline: as §3
[12] = tested on: HCT-116; assay: Antitumor activity against HCT116 xenografted nude mouse assessed as tumor growth inhibition at 40 mg/kg, ip after 14 days; format: functional, Homo sapiens; conditions: HCT-116, ip, 336 h, route intraperitoneal; outline: as §3
[13] = tested on: HCT-116; assay: Antitumor activity against HCT116 xenografted nude mouse assessed as tumor growth inhibition at 20 mg/kg, ip after 14 days; format: functional, Homo sapiens; conditions: HCT-116, ip, 336 h, route intraperitoneal; outline: as §3

IC50 [1]	IC50 [2]	EC50 [5]	EC50 [7]	half-life [8]	bioavailability [9]	SMILES	Activity [3]	IC50 [4]	Activity [6]	inhibition in vivo at 80 mg/kg [10]	inhibition in vivo at 80 mg/kg [11]	inhibition in vivo at 40 mg/kg [12]	inhibition in vivo at 20 mg/kg [13]
900 nM	90 nM	2000 nM	1000 nM	–	–	Nc1ccccc1NC(=O)c1ccc(CC2COc3ccccc3C2=O)cc1 (configuration not stated)	Active	6000 nM	Active	–	–	–	–
800 nM	100 nM	1000 nM	3000 nM	–	–	COc1ccc(Cn2c(=O)n(Cc3ccc(C(=O)Nc4ccccc4N)cc3)c(=O)c3ccccc32)cc1	Active	> 25000 nM	Active	–	–	–	–
400 nM	200 nM	1000 nM	600 nM	–	–	CCn1c(=O)n(Cc2ccc(C(=O)Nc3ccccc3N)cc2)c(=O)c2ccccc21	Active	25000 nM	Active	–	–	–	–
1000 nM	300 nM	1000 nM	1000 nM	2.1 h	38%	CN(C)CCn1c(=O)n(Cc2ccc(C(=O)Nc3ccccc3N)cc2)c(=O)c2ccccc21	Active	> 25000 nM	Active	–	–	–	–
500 nM	100 nM	1000 nM	2000 nM	0.6 h	34%	Nc1ccccc1NC(=O)c1ccc(CN2Cc3ccccc3C2=O)cc1	Active	37000 nM	Active	–	–	–	–
300 nM	100 nM	1000 nM	2000 nM	–	–	Nc1ccccc1NC(=O)c1ccc(Cn2c(=O)oc3ccccc3c2=O)cc1	Active	21000 nM	Active	–	–	–	–
1000 nM	400 nM	3000 nM	5000 nM	–	–	Nc1ccccc1NC(=O)c1ccc(Cn2c(=O)c3ccccc3n(CCN3CCOCC3)c2=O)cc1	Active	> 25000 nM	Active	–	–	–	–
5000 nM	200 nM	5000 nM	3000 nM	–	–	Nc1ccccc1NC(=O)c1ccc(CN2C(=O)c3ccccc3C2=O)cc1	Active	> 50000 nM	Active	–	–	–	–
400 nM	100 nM	< 1000 nM	1000 nM	–	–	Nc1ccccc1NC(=O)c1ccc(Cn2cnc3ccccc3c2=O)cc1	Active	28000 nM	Active	–	–	–	–
700 nM	100 nM	1000 nM	1000 nM	–	–	Cn1c(=O)n(Cc2ccc(C(=O)Nc3ccccc3N)cc2)c(=O)c2ccccc21	Active	> 42000 nM	Active	–	–	–	–
700 nM	200 nM	1000 nM	1000 nM	1.4 h	47%	Nc1ccccc1NC(=O)c1ccc(Cn2cnc3ccsc3c2=O)cc1	Active	> 50000 nM	Active	42%	45%	–	–
400 nM	60 nM	1000 nM	1000 nM	1.3 h	47%	Nc1ccccc1NC(=O)c1ccc(Cn2c(=O)[nH]c3ccsc3c2=O)cc1	Active	29000 nM	Active	55%	67%	61%	–
800 nM	300 nM	1000 nM	3000 nM	1.2 h	64%	CCn1c(=O)n(Cc2ccc(C(=O)Nc3ccccc3N)cc2)c(=O)c2sccc21	Active	> 50000 nM	Active	–	–	–	–
600 nM	200 nM	1000 nM	1000 nM	–	–	Nc1ccccc1NC(=O)c1ccc(Cn2nnc3ccccc3c2=O)cc1	Active	17000 nM	Active	–	–	–	–
2000 nM	1000 nM	3000 nM	3000 nM	–	–	Nc1ccccc1NC(=O)c1ccc(CC2COc3ccccc3C2)cc1 (configuration not stated)	Active	23000 nM	Active	–	–	–	–
600 nM	80 nM	1000 nM	2000 nM	0.9 h	16%	Cc1nc2ccccc2c(=O)n1Cc1ccc(C(=O)Nc2ccccc2N)cc1	Active	> 50000 nM	Active	–	–	–	–
600 nM	100 nM	< 1000 nM	2000 nM	–	–	Nc1ccccc1NC(=O)c1ccc(CC2Cc3ccccc3C2=O)cc1 (configuration not stated)	Active	8000 nM	Active	–	–	–	–
800 nM	60 nM	1000 nM	2000 nM	–	–	Nc1ccccc1NC(=O)c1ccc(Cn2c(=O)[nH]c3ccccc3c2=O)cc1	Active	18000 nM	Active	–	–	59%	51%
300 nM	30 nM	1000 nM	1000 nM	–	–	Nc1ccccc1NC(=O)c1ccc(Cc2coc3ccccc3c2=O)cc1	Active	9000 nM	Active	–	–	–	–
